Results as given in ChEMBL document CHEMBL1135893, “Synthesis and mode of action of hydrophobic derivatives of the glycopeptide antibiotic eremomycin and des-(N-methyl-D-leucyl)eremomycin against glycopeptide-sensitive and -resistant bacteria” (J Med Chem, 2002).

Key:
Nucleic Acid [1] = experiment: Inhibition of the peptidoglycan synthesis in the absence of dipeptide bonding using UDP-MurNAc-pentapeptide; type: nucleic-acid assay
Outline: (§1)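 Peptidoglycan synthesis run on filter plates with E. coli OV58 (pTA9) membranes, UDP-MurNAc-pentapeptide or UDP-MurNAc-tetrapeptide plus UDP-N-acetyl-[14C]-D-glucosamine as substrates; radiolabel incorporation into peptidoglycan measured. IC50 from at least six drug concentrations in duplicate, fitted by four-parameter logistic nonlinear regression.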

Staphylococcus aureus [2] = experiment: Antibacterial activity evaluated as minimum inhibitory concentration against 3797 Staphylococcus aureus (GISA); type: functional; set-up: unit not given beside the values
Outline: (§2)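 Broth microdilution in Mueller Hinton broth per NCCLS procedure; repeat results usually identical, always within 2-fold. GISA strains 3797 (HIP-5836 New Jersey) and 3798 (HIP-5827 Michigan); 533 S. epidermidis and 602 S. haemolyticus are clinical isolates; vancomycin-resistant enterococci have confirmed genotype.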

[3] = tested on: Staphylococcus haemolyticus; experiment: Antibacterial activity evaluated as minimum inhibitory concentration against 602 Staphylococcus haemolyticus; set-up: unit not given beside the values
Enterococcus faecium [4] = experiment: Antibacterial activity evaluated as minimum inhibitory concentration against 569 Enterococcus faecium (GRE); type: functional; outline: as §2
Nucleic Acid [5] = experiment: Inhibition of the peptidoglycan synthesis in the absence of dipeptide bonding using UDP-MurNAc-tetrapeptide; type: nucleic-acid assay; outline: as §1
[6] = tested on: Staphylococcus epidermidis; experiment: Antibacterial activity evaluated as minimum inhibitory concentration against 533 Staphylococcus epidermidis; type: functional; outline: as §2
Enterococcus faecalis [7] = experiment: Antibacterial activity evaluated as minimum inhibitory concentration against 560 Enterococcus faecalis (GRE); type: functional; outline: as §2
Nucleic Acid [8] = experiment: Ratio UDP-MurNAc-tetrapeptide to UDP-MurNAc-Pentapeptide; type: nucleic-acid assay
Enterococcus faecalis [9] = experiment: Antibacterial activity evaluated as minimum inhibitory concentration against 559 Enterococcus faecalis (GSE); type: functional; set-up: unit not given beside the values; outline: as §2
Enterococcus faecium [10] = experiment: Antibacterial activity evaluated as minimum inhibitory concentration against 568 Enterococcus faecium (GSE); type: functional; outline: as §2
Staphylococcus aureus [11] = experiment: Antibacterial activity evaluated as minimum inhibitory concentration against 3798 Staphylococcus aureus (GISA); type: functional; set-up: unit not given beside the values; outline: as §2

SMILES	IC50 (Nucleic Acid [1]) [nM]	MIC (Staphylococcus aureus [2])	MIC [3]	MIC (Enterococcus faecium [4])	IC50 (Nucleic Acid [5]) [µM]	MIC [6]	MIC (Enterococcus faecalis [7])	Ratio (Nucleic Acid [8])	MIC (Enterococcus faecalis [9])	MIC (Enterococcus faecium [10])	MIC (Staphylococcus aureus [11])
CCCCCCCCCCNC(=O)[C@H]1NC(=O)[C@H]2NC(=O)[C@H](NC(=O)[C@@H]3NC(=O)[C@H](CC(N)=O)NC(=O)[C@H](NC(=O)[C@@H](CC(C)C)NC)[C@H](O)c4ccc(c(Cl)c4)Oc4cc3cc(c4O[C@@H]3O[C@@H](CO)[C@H](O)[C@@H](O)[C@@H]3O[C@H]3C[C@@](C)(N)[C@@H](O)[C@@H](C)O3)Oc3cccc(c3)[C@H]2O[C@H]2C[C@@](C)(N)[C@@H](O)[C@@H](C)O2)c2ccc(O)c(c2)-c2c(O)cc(O)cc21	1300	4	0.13	2	6.4	0.13	4	5	1	0.5	4
CCCCCCCCCCNC(=O)[C@H]1NC(=O)[C@H]2NC(=O)[C@H](NC(=O)[C@@H]3NC(=O)[C@H](CC(N)=O)NC(=O)[C@H](N)[C@H](O)c4ccc(c(Cl)c4)Oc4cc3cc(c4O[C@@H]3O[C@@H](CO)[C@H](O)[C@@H](O)[C@@H]3O[C@H]3C[C@@](C)(N)[C@@H](O)[C@@H](C)O3)Oc3cccc(c3)[C@H]2O[C@H]2C[C@@](C)(N)[C@@H](O)[C@@H](C)O2)c2ccc(O)c(c2)-c2c(O)cc(O)cc21	–	4	1	2	–	0.5	4	–	2	2	8
CN[C@@H](CC(C)C)C(=O)N[C@H]1C(=O)N[C@@H](CC(N)=O)C(=O)N[C@H]2C(=O)N[C@H]3C(=O)N[C@H](C(=O)N[C@H](C(=O)O)c4cc(O)cc(O)c4-c4cc3ccc4O)[C@H](O[C@H]3C[C@@](C)(N)[C@@H](O)[C@@H](C)O3)c3cccc(c3)Oc3cc2cc(c3O[C@@H]2O[C@@H](CO)[C@H](O)[C@@H](O)[C@@H]2O[C@H]2C[C@@](C)(N)[C@@H](O)[C@@H](C)O2)Oc2ccc(cc2Cl)[C@H]1O	300	–	–	–	> 640	–	–	> 2300	–	–	–
CCCCCCCCCCN[C@]1(C)C[C@H](O[C@@H]2[C@H](Oc3c4cc5cc3Oc3ccc(cc3Cl)[C@@H](O)[C@@H](NC(=O)[C@@H](CC(C)C)NC)C(=O)N[C@@H](CC(N)=O)C(=O)N[C@H]5C(=O)N[C@H]3C(=O)N[C@H](C(=O)N[C@H](C(=O)O)c5cc(O)cc(O)c5-c5cc3ccc5O)[C@H](O[C@H]3C[C@@](C)(N)[C@@H](O)[C@@H](C)O3)c3cccc(c3)O4)O[C@@H](CO)[C@H](O)[C@H]2O)O[C@H](C)[C@@H]1O	1800	4	0.5	4	13.3	0.5	8	7.3	0.5	0.5	4
C[C@H]1O[C@@H](O[C@@H]2[C@H](Oc3c4cc5cc3Oc3ccc(cc3Cl)[C@@H](O)[C@@H](N)C(=O)N[C@@H](CC(N)=O)C(=O)N[C@H]5C(=O)N[C@H]3C(=O)N[C@H](C(=O)N[C@H](C(=O)NCc5ccc(-c6ccc(Cl)cc6)cc5)c5cc(O)cc(O)c5-c5cc3ccc5O)[C@H](O[C@H]3C[C@@](C)(N)[C@@H](O)[C@@H](C)O3)c3cccc(c3)O4)O[C@@H](CO)[C@H](O)[C@H]2O)C[C@@](C)(N)[C@H]1O	–	8	4	2	–	4	4	–	4	4	8
C[C@H]1O[C@@H](O[C@@H]2[C@H](Oc3c4cc5cc3Oc3ccc(cc3Cl)[C@@H](O)[C@@H](N)C(=O)N[C@@H](CC(N)=O)C(=O)N[C@H]5C(=O)N[C@H]3C(=O)N[C@H](C(=O)N[C@H](C(=O)O)c5cc(O)cc(O)c5-c5cc3ccc5O)[C@H](O[C@H]3C[C@@](C)(N)[C@@H](O)[C@@H](C)O3)c3cccc(c3)O4)O[C@@H](CO)[C@H](O)[C@H]2O)C[C@@](C)(N)[C@H]1O	–	64	16	>128	–	16	>128	–	16	16	64
CN[C@H](CC(C)C)C(=O)N[C@H]1C(=O)N[C@@H](CC(N)=O)C(=O)N[C@H]2C(=O)N[C@H]3C(=O)N[C@H](C(=O)N[C@H](C(=O)O)c4cc(O)cc(O)c4-c4cc3ccc4O)[C@H](O[C@H]3C[C@@](C)(N)[C@@H](O)[C@@H](C)O3)c3cccc(c3)Oc3cc2cc(c3O[C@@H]2O[C@@H](CO)[C@H](O)[C@@H](O)[C@@H]2O[C@H]2C[C@@](C)(NCc3ccc(-c4ccc(Cl)cc4)cc3)[C@@H](O)[C@@H](C)O2)Oc2ccc(cc2Cl)[C@H]1O	–	4	4	4	–	2	8	–	4	2	4
CN[C@@H](CC(C)C)C(=O)N[C@H]1C(=O)N[C@@H](CC(N)=O)C(=O)N[C@H]2C(=O)N[C@H]3C(=O)N[C@H](C(=O)N[C@H](C(=O)O)c4cc(O)cc(O)c4-c4cc3ccc4O)[C@H](O[C@H]3C[C@@](C)(N)[C@@H](O)[C@@H](C)O3)c3cccc(c3)Oc3cc2cc(c3O[C@@H]2O[C@@H](CO)[C@H](O)[C@@H](O)[C@@H]2O[C@H]2C[C@@](C)(NCc3ccc(-c4ccc(Cl)cc4)cc3)[C@@H](O)[C@@H](C)O2)Oc2ccc(cc2Cl)[C@H]1O	120	–	–	–	2.7	–	–	23	–	–	–
CCCCCCCCCCNCc1c(O)cc2c(c1O)-c1cc(ccc1O)[C@H]1NC(=O)[C@@H]3NC(=O)[C@H](CC(N)=O)NC(=O)[C@H](NC(=O)[C@@H](CC(C)C)NC)[C@H](O)c4ccc(c(Cl)c4)Oc4cc3cc(c4O[C@@H]3O[C@@H](CO)[C@H](O)[C@@H](O)[C@@H]3O[C@H]3C[C@@](C)(N)[C@@H](O)[C@@H](C)O3)Oc3cccc(c3)[C@@H](O[C@H]3C[C@@](C)(N)[C@@H](O)[C@@H](C)O3)[C@H](NC1=O)C(=O)N[C@@H]2C(=O)O	–	2	0.25	8	–	0.25	8	–	0.5	0.5	2
CCCCCCCCCCN[C@]1(C)C[C@H](O[C@@H]2[C@H](Oc3c4cc5cc3Oc3ccc(cc3Cl)[C@@H](O)[C@@H](N)C(=O)N[C@@H](CC(N)=O)C(=O)N[C@H]5C(=O)N[C@H]3C(=O)N[C@H](C(=O)N[C@H](C(=O)O)c5cc(O)cc(O)c5-c5cc3ccc5O)[C@H](O[C@H]3C[C@@](C)(N)[C@@H](O)[C@@H](C)O3)c3cccc(c3)O4)O[C@@H](CO)[C@H](O)[C@H]2O)O[C@H](C)[C@@H]1O	–	8	8	16	–	4	16	–	8	8	16
CN[C@H](CC(C)C)C(=O)N[C@H]1C(=O)N[C@@H](CC(N)=O)C(=O)N[C@H]2C(=O)N[C@H]3C(=O)N[C@H](C(=O)N[C@H](C(=O)O)c4cc(O)cc(O)c4-c4cc3ccc4O)[C@H](O[C@H]3C[C@@](C)(N)[C@@H](O)[C@@H](C)O3)c3cccc(c3)Oc3cc2cc(c3O[C@@H]2O[C@@H](CO)[C@H](O)[C@@H](O)[C@@H]2O[C@H]2C[C@@](C)(N)[C@@H](O)[C@@H](C)O2)Oc2ccc(cc2Cl)[C@H]1O	–	8	0.25	>128	–	0.25	>128	–	0.25	0.25	8
CN[C@H](CC(C)C)C(=O)N[C@H]1C(=O)N[C@@H](CC(N)=O)C(=O)N[C@H]2C(=O)N[C@H]3C(=O)N[C@H](C(=O)N[C@H](C(=O)NCc4ccc(-c5ccc(Cl)cc5)cc4)c4cc(O)cc(O)c4-c4cc3ccc4O)[C@H](O[C@H]3C[C@@](C)(N)[C@@H](O)[C@@H](C)O3)c3cccc(c3)Oc3cc2cc(c3O[C@@H]2O[C@@H](CO)[C@H](O)[C@@H](O)[C@@H]2O[C@H]2C[C@@](C)(N)[C@@H](O)[C@@H](C)O2)Oc2ccc(cc2Cl)[C@H]1O	–	4	1	4	–	2	4	–	2	1	4
CN[C@H](CC(C)C)C(=O)N[C@H]1C(=O)N[C@@H](CC(N)=O)C(=O)N[C@H]2C(=O)N[C@H]3C(=O)N[C@H](C(=O)N[C@H](C(=O)O)c4cc(O)c(CNCc5ccc(-c6ccc(Cl)cc6)cc5)c(O)c4-c4cc3ccc4O)[C@H](O[C@H]3C[C@@](C)(N)[C@@H](O)[C@@H](C)O3)c3cccc(c3)Oc3cc2cc(c3O[C@@H]2O[C@@H](CO)[C@H](O)[C@@H](O)[C@@H]2O[C@H]2C[C@@](C)(N)[C@@H](O)[C@@H](C)O2)Oc2ccc(cc2Cl)[C@H]1O	–	2	0.25	8	–	0.5	16	–	1	1	2
